Assay [1] has as its system HL-60. The assay is described as follows: Resistance factor was determined using the ratio of (IC50) of drug resistance cells/drug sensitive cells in HL60/Vinc cell line. Type of assay: functional, Homo sapiens. In outline: (§1)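 Resistance factor = IC50 in the drug-resistant line (HL60/ADR, which overexpresses MRP, or HL60/Vinc, which overexpresses Pgp) divided by IC50 in the drug-sensitive cells. IC50s came from the tetrazolium dye reduction viability assay, as averages of 2 determinations in a single experiment.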

In assay [2] the test system is HL-60. Description: Cytotoxicity was assessed using vincristine-resistant human leukemic cell line HL60/Vinc. Format: functional, cell-based. The essentials: (§2)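 Modified tetrazolium dye reduction viability assay on log-phase cells seeded at 6.7 × 10^4 cells/well in RPMI 1640 with L-glutamine and 10% FBS, cultured with compounds. HL60/ADR overexpresses MRP but not Pgp; HL60/Vinc overexpresses Pgp but not MRP. IC50 values are averages of 2 determinations from a single experiment.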

Assay [3] deals with HL-60. Description: Cytotoxicity was assessed using drug-sensitive human leukemic cell line HL60/S. Format: functional, cell-based. The essentials:
(§3)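 Viability was read by a modified tetrazolium dye reduction method. Cells were harvested in logarithmic growth and seeded at 6.7 × 10^4 cells/well. They were grown in RPMI 1640 with L-glutamine and 10% FBS and cultured with the compounds. The IC50 was taken as the read-out.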

Assay [4] concerns HL-60. Description: Relative potency compared to cytotoxicity against HL60/S cell line of etoposide. Format: functional, Homo sapiens. In outline:
(§4)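 Relative potency compares each compound with etoposide, the reference, using IC50s from the same modified tetrazolium dye reduction viability assay. Cells were seeded at 6.7 × 10^4 cells/well in RPMI 1640 with L-glutamine and 10% FBS.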

In assay [5] the test system is CCRF-CEM. The assay is described as follows: Relative potency compared to cytotoxicity against CCRF-CEM cell line of etoposide. Type of assay: functional, Homo sapiens. The essentials: as §4
In assay [6] the test system is HL-60. The assay is described as follows: Cytotoxicity was assessed using adriamycin-resistant human leukemic cell line HL60/ADR. Format: functional, cell-based. In outline:
as §2

Assay [7] relates to HL-60. The assay is described as follows: Resistance factor was determined using the ratio of (IC50) of drug resistance cells/drug sensitive cells in HL60/ADR cell line. Format: functional, Homo sapiens. The essentials: as §1
The subject of assay [8] is CCRF-CEM. The assay is described as follows: Cytotoxicity was assessed using human leukemic cell line CCRF-CEM. Type of assay: functional, cell-based. In outline: as §3
Assay [9] relates to CCRF-CEM. The assay is described as follows: Relative potency in comparison to etoposide. Type of assay: functional, Homo sapiens. The essentials:
as §4

Setting [10] is: Homo sapiens, HL-60, read-out: IC50.

Structures are written as SMILES. ≈ marks a conversion by molar mass, not a printed value.

The term IC50 denotes the concentration that inhibits the measured activity by half. As to `COc1cc([C@H]2c3cc4c(cc3C[C@H]3COC[C@@H]32)OCO4)cc(OC)c1OC`, the RF in the assay with HL-60 [1] is 0.4; in the assay with HL-60 [7], 0.7. Also, the concentration for half-maximal inhibition (IC50) in the assay with HL-60 [2] came out at 3.06 µg/mL (≈ 7.96 µM); in the assay with HL-60 [3] (setting [10]) it was 7.09 µg/mL (≈ 18.5 µM); with HL-60 [6] (setting [10]) it was 4.86 µg/mL (≈ 12.6 µM); with CCRF-CEM [8], 8.15 µg/mL (≈ 21.2 µM). The Relative potency with HL-60 [4] was 0.23; in the assay on CCRF-CEM [5] it was 0.14.

Turning to `COc1ccc([C@@H]2c3cc(OC)c(OC)cc3C[C@H]3COC[C@@H]32)cc1OC`, the RF in the assay on HL-60 [1] was 0.3; in the assay on HL-60 [7], 0.2. Moreover, the IC50 in the assay on HL-60 [2] came out at 36.1 µg/mL (≈ 97.4 µM); in the assay with HL-60 [3] (hl-60), 117.178 µg/mL (≈ 316 µM); with HL-60 [6] (setting [10]), 23.3 µg/mL (≈ 63 µM); in the assay on CCRF-CEM [8], 38.5 µg/mL (≈ 104 µM). Further, the Relative potency with HL-60 [4] is on record as 0.01; in the assay with CCRF-CEM [5] it was 0.03.

Take `COc1ccc([C@H]2c3cc(OC)c(OC)cc3C[C@H]3COC[C@@H]32)cc1OC`: the RF with HL-60 [1] is recorded as 0.4; in the assay with HL-60 [7] it was 0.7. The half-maximal inhibitory concentration (IC50) was 14.7 µg/mL (≈ 39.8 µM) with HL-60 [2], 36.3 µg/mL (≈ 97.9 µM) in the assay on HL-60 [3] (setting [10]), 26.1 µg/mL (≈ 70.3 µM) in the assay on HL-60 [6] (setting [10]) and 21.9 µg/mL (≈ 59 µM) with CCRF-CEM [8]. The Relative potency in the assay with HL-60 [4] and in the assay with CCRF-CEM [5] was 0.05 in each case.

Turning to `COc1cc2c(cc1OC)C(c1cc(OC)c(OC)c(OC)c1)[C@H]1COC[C@@H]1C2` (some centres not stated), the RF is 0.6 in the assay with HL-60 [1] and 0.7 in the assay with HL-60 [7]. The IC50 worked out at 0.314 µg/mL (≈ 0.784 µM) with HL-60 [2], 0.533 µg/mL (≈ 1.33 µM) with HL-60 [3] (setting [10]), 0.362 µg/mL (≈ 0.904 µM) in the assay with HL-60 [6] (setting [10]) and 0.47 µg/mL (≈ 1.17 µM) with CCRF-CEM [8]. For the same molecule, the Relative potency in the assay with HL-60 [4] was determined as 3.08; in the assay with CCRF-CEM [5], 2.4.

For `COc1cc([C@@H]2c3cc4c(cc3C[C@H]3COC[C@@H]32)OCO4)cc(OC)c1OC`, the RF amounted to 0.5 in the assay on HL-60 [1] and 0.6 in the assay on HL-60 [7]. Also, the IC50 came to 0.015 µg/mL (≈ 0.039 µM) in the assay with HL-60 [2], 0.03 µg/mL (≈ 0.078 µM) in the assay on HL-60 [3] (setting [10]), 0.019 µg/mL (≈ 0.0494 µM) with HL-60 [6] (setting [10]) and 0.043 µg/mL (≈ 0.112 µM) in the assay with CCRF-CEM [8]. The Relative potency came to 54.8 with HL-60 [4] and 27 in the assay on CCRF-CEM [5].

On to `COc1cc([C@@H]2c3cc4c(cc3[C@@H](O[C@@H]3O[C@@H]5CO[C@@H](C)O[C@H]5[C@H](O)[C@H]3O)[C@H]3COC(=O)[C@H]23)OCO4)cc(OC)c1O` [ETOPOSIDE], for which the RF stood at 11 with HL-60 [1] and 33 with HL-60 [7]. For the same molecule, the concentration for half-maximal inhibition (IC50) with HL-60 [2] turned out to be 18.1 µg/mL (≈ 30.7 µM); with HL-60 [3] (setting [10]), 1.64 µg/mL (≈ 2.79 µM); in the assay with HL-60 [6] (hl-60) it was 54.94 µg/mL (≈ 93.3 µM); in the assay with CCRF-CEM [8], 1.15 µg/mL (≈ 1.95 µM). In the assay with CCRF-CEM [9], this molecule registered a Relative potency of 1.

The record behind these values is ChEMBL document CHEMBL1134605, “Cytotoxic responses to aromatic ring and configurational variations in alpha-conidendrin, podophyllotoxin, and sikkimotoxin derivatives” (J Med Chem, 2001).
